Source: PubChem (several laboratories)
NALP3 yeast inh = blocks the NALP3 inflammasome reconstituted in yeast; AID 2825; 330,000 tested, 0.39% active; Yeast reconstituted NLRP3/ASC/caspase-1, beta-gal luminescence, 24 h; inhibition, % at 10 µM;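 active = inhibition of 50% or more; inactive = inhibition below 50%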;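 note: plate controls were induced DMSO wells for no effect and uninduced yeast grown without galactose for full effect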
PolyA inh = blocks polyadenylation in yeast reporter cells | S. cerevisiae SKY197-pL101 polyadenylation reporter, beta-gal luminescence; efflux-impaired pdr1/pdr3 knockout yeast; score 100 = 6 SD above DMSO | activity score, % at 12 µM | 300,000 tested, 0.02% active | AID 1875;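 active = lowest replicate activity score at least 50, where 100 means six control SD above control mean; inconclusive = lowest score under 50 but half or more replicates reach 50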;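 note: yeast exposed to compound for 9 h at 30 °C; higher score means more reporter readthrough which indicates perturbed polyadenylation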
Calb FLC = affects C. albicans growth with fluconazole. growth inhibition, % (concentration not given with the values). AID 1979. 300,000 tested, 0.57% active. C. albicans CaCi-2 + fluconazole, Alamar Blue growth, 48 h;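 active = growth inhibition above about 58% in most replicates, limit read from the data, passing the limit was not always enough; inconclusive = exactly half the replicates above a set limit; inactive = most replicates below a set limit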;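 note: all wells also contain fluconazole at 8 µg/ml as a sub-toxic cotreatment; 0% = median of DMSO wells and 100% = median of geldanamycin control wells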
T cruzi inh = blocks replication of Trypanosoma cruzi; 300,000 tested, 1.4% active; inhibition, % (test concentration not listed); T. cruzi beta-gal in NIH3T3, luminescence, 90 h;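 active = mean inhibition across valid replicates above about 55%, limit read from the data; inconclusive = mean below that limit but half or more replicates reach it; inactive = mean below it, under half of replicates reach it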;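 note: signal also drops with host cell toxicity which is not excluded here; 0% = plate median of DMSO wells and 100% = zero luminescence signal; higher percent means less beta-gal luminescence so fewer parasites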
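Read-out: Parasite load inhibition, % | Test system: Mouse NIH/3T3 fibroblasts infected with β-gal-expressing T. cruzi Tulahuen C4 | Amount: 5,000 cells/well | Medium: DMEM, 2% fetal bovine serum | Signal: GalScreen β-gal luminescence, detergent lysis, 60 min | Timing: 3 h attach, ≥90 h co-culture | Also added: Tulahuen C4 trypomastigotes, 5000/well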
NALP1 yeast inh = inhibitors of NALP1 inflammasome in yeast | inhibition, % at 10 µM | S. cerevisiae NALP1/ASC/caspase-1 growth, X-gal OD620, 72 h | 280,000 tested, 0.61% active; in the data active = inhibition mostly above about 24%, no sharp cut-off; inactive = mostly below about 32%
Lmaj promast = reduces viability of Leishmania major promastigotes; inhibition, % at 10 µM; 200,000 tested, 9% active; resazurin fluorescence viability; in the data active = inhibition above about 50%;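 note: promastigotes grown with compound for 44 hours at 28 °C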
* = called active by the depositor; ? = inconclusive; . = no result shown. This is one part of a sample in which hits are shown more often than they occur.

SMILES | NALP3 yeast inh | PolyA inh | Calb FLC | T cruzi inh | NALP1 yeast inh | Lmaj promast
CSc1nnc2c3ccccc3n(CCc3ccccc3)c2n1 | 19 | -57 | 1 | 35 | -18 | 1
CS(=O)(=O)c1cccc(S(=O)(=O)N2CCCCCC2)c1 | 3 | 4 | -12 | -1 | 1 | .
CC(C(=O)NCCCN1CCOCC1)n1cccc1C(=O)c1ccccc1 (configuration not stated) | 15 | 2 | 3 | -6 | 2 | -3
CC(Sc1nnc(-c2ccc(Cl)cc2Cl)n1Cc1ccccc1)C(=O)Nc1nccs1 (configuration not stated) | 8 | 25 | 1 | 22 | 6 | 65*
CN(c1ccc(F)cc1)S(=O)(=O)c1ccc(Cl)c(C(=O)NCc2ccco2)c1 | 11 | . | . | . | . | .
CCCc1sc(N/N=C/c2ccccn2)nc1-c1ccc(F)cc1 | 13 | -21 | 18 | 55* | -10 | 96*
OC(CNCC1CCCO1)Cn1c2ccc(Cl)cc2c2cc(Cl)ccc21 (configuration not stated) | 37 | -20 | 69 | 39 | 28* | 100*
CCOc1ccc(CN2CCN(Cc3[nH]c4ccc(OC)cc4c3C)CC2CCO)cc1 (configuration not stated) | 18 | -19 | 21 | 72* | 13 | 57*
Cc1nnc(SCC(=O)Nc2nccs2)o1 | 13 | -4 | -2 | -15 | 4 | .
O=C(Nc1ccccc1-c1ccccc1)C12CC3CC(CC(C3)C1)C2 | 4 | 4 | 2 | 27 | -6 | 89*
COCCOCCn1c(/C=C/c2ccccc2)nc2ccccc21 | 15 | -25 | -3 | 10 | -2 | 63*
COc1cc(CN2CCCC(C(=O)Nc3ccccc3Oc3cccnc3)C2)ccc1F (configuration not stated) | -1 | 16 | -4 | 49 | -2 | .
Cc1cccc(N(C(=O)c2nsc(Cl)c2Cl)C(C(=O)NC2CCCC2)c2ccc(O)cc2)c1C (configuration not stated) | -1 | 2 | 30 | 30 | 6 | 98*
COc1ccc(OC)c(/C=N/NC(=O)c2[nH]ncc2Br)c1 | 7 | 2 | -8 | -14 | 6 | .
CCOC(=O)C1CCN(CCC(=O)Nc2ccccc2)CC1 | -4 | -10 | 5 | -18 | -28 | 79*
O=S(=O)(c1cccc(F)c1)N1CCN(Cc2ccc3c(c2)OCO3)CC1 | 17 | 18 | -55 | -4 | 7 | 74*
CCOC(=O)N1CCN(C(=O)c2cc(COc3c(F)cccc3F)on2)CC1 | 17 | -5 | -1 | 4 | 4 | .
COc1cc(Cl)c(CN2CCCC(CO)(Cc3ccccc3)C2)cc1OC (configuration not stated) | 12 | -5 | -1 | 4 | 18 | .
Cc1nc(C)c(C(=O)OCC(=O)NCCc2ccc(F)cc2)s1 | 13 | . | . | . | . | .
CN(C)CCNC(=O)c1cc2sc3ccccc3c2s1 | 21 | 7 | 23 | 59* | 9 | 84*
CCN1/C(=C/c2ccc3cc(C)ccc3[n+]2CC)Sc2ccc3sccc3c21 | 39 | -9 | 101* | 60* | . | .
CSCCC(NC(=O)c1ccc([N+](=O)[O-])cc1Cl)C(=O)OC1CCCCC1=O (configuration not stated) | 20 | 0 | -7 | -3 | 8 | .
CC(NC(=O)c1cc(S(=O)(=O)N(C)C)ccc1Cl)c1ccc(-n2ccnc2)cc1 (configuration not stated) | 4 | 5 | 6 | -5 | 10 | .
Cc1cc(N2CCN(C)CC2)nc2ccc(NC(=O)CCC3CCCC3)cc12 | 7 | -14 | 37 | 45 | 13 | .
C[C@H](CO)N1C[C@H](C)[C@@H](CN(C)Cc2ccc3c(c2)OCO3)Oc2c(NS(=O)(=O)c3cn(C)cn3)cccc2C1=O | -7 | . | . | . | . | .
SMILES | NALP3 yeast inh | PolyA inh | Calb FLC | T cruzi inh | NALP1 yeast inh | Lmaj promast
Cc1cccc(N=Nc2ccc(O)c3ncccc23)c1 | 27 | -10 | -1 | 51 | 15 | 100*
Cc1sc(NC(=O)c2ccccc2)c(C(c2ccc(Cl)cc2)N2CCN(CCO)CC2)c1C (configuration not stated) | 7 | 1 | 61 | 2 | 17 | 95*
CCOC(=O)c1cccc(Nc2ncnc3ccc(C)cc23)c1 | 32 | 7 | 5 | 33 | 32 | 56*
CC1(C)C(O)=C(c2nc3ccccc3[nH]2)C(=N)N1c1ccccc1 | 0 | 2 | 100* | -14 | -5 | 82*
COc1ccc(F)cc1C(=O)C1CCCN(Cc2cccn2-c2ccccn2)C1 (configuration not stated) | 17 | . | 12 | 25 | 14 | 63*
O=C(Cn1nnc(-c2ccc(S(=O)(=O)N3CCCC3)cc2)n1)Nc1ccccc1-n1cccc1 | 4 | 19 | -6 | 9 | -3 | 95*
CC(=O)N1c2ccc(S(=O)(=O)NCCC(=O)N3CCC(C)CC3)cc2CC1C (configuration not stated) | -8 | -12 | -24 | -4 | 8 | .
Cc1cccc(C)c1NC(=O)COC(=O)c1c2c(nc3ccccc13)/C(=C\c1ccc3c(c1)OCO3)CCC2 | . | . | . | . | 9 | 83*
CCN1CCN(c2nc3sc4c(c3c(=O)n2-c2ccc(OC)cc2)CCCCC4)CC1 | 11 | -1 | 19 | 38 | 15 | 98*
Cc1ccc(OCC(=O)NCc2cccnc2)cc1 | -4 | 14 | -14 | -1 | 19 | 16
COc1cc2c(cc1NC(=O)COc1ccccc1OC)oc1ccccc12 | 2 | -5 | -3 | 7 | 18 | -3
COC1CCCN(Cc2cn(C)nc2-c2ccc(Oc3ccccc3)cc2)C1 (configuration not stated) | 7 | -3 | -5 | 12 | 1 | 73*
Cc1ccccc1N1C(=O)C(Cl)=C(N2CCCCCC2)C1=O | -9 | -16 | -7 | 6 | 12 | -1
CS(=O)(=O)N(Cc1ccccc1)c1ccc(C(=O)NCCSc2ccccn2)cc1 | 7 | 14 | -13 | 11 | 20 | 60*
CC1CCC(N2CCN(S(=O)(=O)Cc3ccccc3)CC2)CC1 (configuration not stated) | 18 | 7 | -22 | -16 | 16 | .
CC1CCc2c(C(=O)NCCCN3CCOCC3)csc2C1 (configuration not stated) | 12 | -10 | 1 | 18 | 25 | 93*
Cc1ccc(C(C)C)c(OCc2ccc(C(=O)N/N=C/c3ccc(O)cc3O)cc2)c1 | . | -1 | 1 | 33 | 26 | 100*
Cc1ccc(NNC(=O)c2cc(C(C)(C)C)nn2Cc2ccccc2)cc1 | 25 | -9 | 1 | 26 | 17 | .
Cc1ccc(CNC(=O)C(=O)NCC2OCCN2S(=O)(=O)c2ccc(Cl)cc2)cc1 (configuration not stated) | 9 | -10 | -21 | -15 | 12 | .
Cc1cnc(C(=O)N2CCN(S(=O)(=O)c3cccc(Br)c3)CC2)cn1 | 13 | . | . | . | . | .
CCCCn1nnc(NC(=O)c2ccc(-c3ccccc3[N+](=O)[O-])o2)n1 | 18 | -14 | -12 | 5 | 30* | 17
COC(=O)CCCC(=O)N1CCCC(CNS(=O)(=O)c2ccc(OC)cc2)C1 (configuration not stated) | 16 | 5 | -6 | -4 | 3 | -2
Cc1ccc(NC(=S)N(CCCN2CCOCC2)Cc2ccco2)cc1 | 6 | 10 | -14 | -7 | 8 | 4
COCCN=C1NC(=O)C(CC(=O)Nc2cccc(Cl)c2C)S1 (configuration not stated) | 8 | 7 | -9 | -9 | 18 | -4
